Experimental data taken from ChEMBL document CHEMBL2396521, “Development and characterization of glutamyl-protected N-hydroxyguanidines as reno-active nitric oxide donor drugs with therapeutic potential in acute renal failure” (J Med Chem, 2013).
One block for each molecule: values may come before it. Active and inactive are the calls of the source. No cut-off for these calls is given here.

Legend:
[1] = system: Aorta; assay: Vasodilatory activity in Wistar rat endothelium-intact aorta assessed as reduction of acetylcholine-induced vasoconstriction at 100 uM in presence of gamma-glutamyl transpeptidase and oxyhemoglobin; assay type: functional, tissue-based
Outline: (§1)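 Aortic ring myograph (rat, 37 °C, Krebs, precontracted). The glutamyl prodrug at 10 mM was preincubated with γ-GT (100 mU/5 mM gly-gly) for 1 h at 37 °C before addition to the bath at 100 μM. Hemoglobin (10 μM), where present, was used as NO scavenger.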

[2] = system: Aorta; assay: Vasodilatory activity in Wistar rat endothelium-intact aorta assessed as reduction of acetylcholine-induced vasoconstriction at 100 uM in presence of gamma-glutamyl transpeptidase; assay type: functional; set-up: scale not given: the % may be the effect or the level left; outline: as §1
[3] = system: Aorta; assay: Vasodilatory activity in Wistar rat endothelium-intact aorta assessed as reduction of acetylcholine-induced vasoconstriction at 100 uM; assay type: functional, tissue-based
Outline: (§2)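 Male Wistar rat aortic rings (~3 mm) in a myograph at 37 °C in oxygenated Krebs, stretched to 15 mN, with maximal contraction set by 60 mM KCl and endothelium checked with ACh. Precontracted rings received NHG as a single 100 μM dose or cumulatively at 1−100 μM. Parallel rings were exposed before and during dosing to L-NAME 200 μM, L-Arg 100 μM, Hb 10 μM or ODQ 50 μM.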

[4] = system: Aorta; assay: Vasodilatory activity in Wistar rat endothelium-intact aorta assessed as reversibility of reduction of acetylcholine-induced vasoconstriction in presence of ODQ; assay type: functional; set-up: concentration or dose not given beside the values
[5] = system: Aorta; assay: Vasodilatory activity in Wistar rat endothelium-intact aorta assessed as reduction of acetylcholine-induced vasoconstriction; assay type: functional, tissue-based; outline: as §2
[6] = species: Rattus norvegicus; assay: Induction of NOx production in Wistar rat renal medullar homogenates at 100 uM after 1 hr by Griess test in presence of L-NAME; assay type: functional, tissue-based; conditions: Renal medulla
Outline: (§3)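 Crude homogenates of liver, renal cortex or renal medulla from freshly killed adult male Wistar rats, prepared in ice-cold HBSS with 1% Triton X. NHG at 100 μM was incubated for 1 h at 37 °C, with or without L-NAME (200 μM), then spun at 1000g and 4 °C. NOx (nitrite + nitrate) was measured by Griess assay. n = 4−5; paired t-tests.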

[7] = species: Rattus norvegicus; assay: Induction of NOx production in Wistar rat renal cortex homogenates at 100 uM after 1 hr by Griess test in presence of L-NAME; assay type: functional, tissue-based; outline: as §3
[8] = system: Liver; assay: Induction of NOx production in Wistar rat liver homogenates at 100 uM after 1 hr by Griess test in presence of L-NAME; assay type: functional, tissue-based; outline: as §3
[9] = Induction of xanthine/xanthine oxidase-mediated NOx production at 100 uM after 1 hr by Griess test in presence of allopurinol; assay type: physicochemical
Outline: (§4)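 Cell-free xanthine/xanthine oxidase (100 μM X / 100 mU XO) was made fresh daily in KPE buffer. NHG at 100 μM was incubated for 1 h at 37 °C, with or without allopurinol (100 μM), then centrifuged at 1000g and 4 °C. NOx was measured by Griess assay. n = 4−5; paired t-tests.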

[10] = species: Rattus norvegicus; assay: Induction of NOx production in Wistar rat renal medullar homogenates at 100 uM after 1 hr by Griess test; assay type: functional, tissue-based; conditions: Renal medulla; outline: as §3
[11] = species: Rattus norvegicus; assay: Induction of NOx production in Wistar rat renal cortex homogenates at 100 uM after 1 hr by Griess test; assay type: functional, tissue-based; outline: as §3
[12] = system: Liver; assay: Induction of NOx production in Wistar rat liver homogenates at 100 uM after 1 hr by Griess test; assay type: functional, tissue-based; outline: as §3
[13] = Induction of xanthine/xanthine oxidase-mediated NOx production at 100 uM after 1 hr by Griess test; assay type: physicochemical; outline: as §4
[14] = system: Aorta; assay: Vasodilatory activity in Wistar rat endothelium-intact aorta assessed as reduction of acetylcholine-induced vasoconstriction at 100 uM in presence of L-Arg; assay type: functional, tissue-based; outline: as §2
[15] = system: Aorta; assay: Vasodilatory activity in Wistar rat endothelium-intact aorta assessed as reduction of acetylcholine-induced vasoconstriction at 100 uM in presence of ODQ; assay type: functional, tissue-based; outline: as §2
[16] = system: Aorta; assay: Vasodilatory activity in Wistar rat endothelium-intact aorta assessed as reduction of acetylcholine-induced vasoconstriction at 100 uM in presence of hemoglobin; assay type: functional, tissue-based; outline: as §2
[17] = system: Aorta; assay: Vasodilatory activity in Wistar rat endothelium-intact aorta assessed as reduction of acetylcholine-induced vasoconstriction at 100 uM in presence of L-NAME; assay type: functional, tissue-based; outline: as §2
[18] = species: Rattus norvegicus; assay: Induction of NOx production in Wistar rat renal medullar homogenates at 100 uM after 1 hr by Griess test in presence of gamma-glutamyl transpeptidase; assay type: functional, tissue-based; conditions: Renal medulla
[19] = species: Rattus norvegicus; assay: Induction of NOx production in Wistar rat renal cortex homogenates at 100 uM after 1 hr by Griess test in presence of gamma-glutamyl transpeptidase; assay type: functional, tissue-based
[20] = system: Liver; assay: Induction of NOx production in Wistar rat liver homogenates at 100 uM after 1 hr by Griess test in presence of gamma-glutamyl transpeptidase; assay type: functional, tissue-based
[21] = Induction of xanthine/xanthine oxidase-mediated NOx production at 100 uM after 1 hr by Griess test in presence of gamma-glutamyl transpeptidase; assay type: physicochemical
[22] = system: Kidney; assay: Prodrug activation in Wistar rat kidney homogenates assessed as formation of N-(4-Phenylethyl)-N'-hydroxyguanidine Hydrochloride at 1 to 100 uM; assay type: tissue-based; conditions: tissue homogenate, TDE = time-dependent effect
Outline: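 Prodrug at 1, 10 or 100 μM was incubated with freshly pooled (n = 3) male Wistar rat kidney homogenate. Samples were taken every 15 min over 45 min, and the parent NHG was quantified by positive-ion LC-MS/MS on a C18 column with 0.1% formic acid in 95% water/5% acetonitrile. Total protein was determined by Lowry assay.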

[23] = system: Kidney; assay: Prodrug activation in Wistar rat kidney homogenates assessed as formation of N-(4-Phenylethyl)-N'-hydroxyguanidine Hydrochloride after 10 to 40 mins; assay type: tissue-based; conditions: tissue homogenate
[24] = system: Kidney; assay: Vasodilatory activity in Wistar rat isolated perfused rat kidney model in presence of gamma-glutamyl transpeptidase; assay type: functional, tissue-based
Outline: (§5)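 Isolated perfused kidney from a pentobarbital-anaesthetized (i.p.) male Wistar rat, perfused at 10 mL/min with perfusion pressure read via a side-port transducer. After 20 min equilibration, pressure was raised to 120−140 mmHg with phenylephrine (0.3 μM increments). Compound was added cumulatively to the perfusate (1 μM to 1 mM).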

[25] = system: Kidney; assay: Vasodilatory activity in Wistar rat isolated perfused rat kidney model at 250 uM in presence of gamma-glutamyl transpeptidase; assay type: functional, tissue-based; outline: as §5

SMILES: CN(CCCC(=O)O)/C(=N\O)NC(=O)CC[C@H](N)C(=O)O
- Activity [1]: inactive
- Activity [2]: 18%
- Activity [3]: inactive

- EC50 [5]: 12.6 µM
SMILES: Cl.N=C(NO)NCc1ccccc1
- Activity [4]: 37%

- pEC50 [5]: inactive
- Activity [9]: Active
- Activity [13]: Not Active
SMILES: CN(CCCC(=O)O)C(N)=O
- Activity [6]: Active
- Activity [7]: Active
- Activity [8]: Active
- Activity [10]: 1 µM
- Activity [11]: 1 µM
- Activity [12]: 1 µM

- Activity [18]: inactive
- Activity [19]: inactive
- Activity [20]: inactive
- Activity [21]: Not Active
- Activity [9]: Not Active
- Activity [13]: 5 µM
SMILES: N=C(NO)NCCC[C@H](N)C(=O)O
- Activity [14]: inactive
- Activity [15]: inactive
- Activity [16]: inactive
- Activity [17]: inactive
- Activity [3]: Active
- Activity [6]: inactive
- Activity [7]: inactive
- Activity [8]: inactive
- Activity [10]: 5 µM
- Activity [11]: 5 µM
- Activity [12]: 5 µM

- Drug metabolism [22]: tde
- Drug metabolism [23]: Dose-dependent effect
- EC50 [24]: 50 µM
SMILES: N/C(=N\OCc1ccc(NC(=O)CC[C@H](N)C(=O)O)cc1)NCCc1ccccc1
- Activity [4]: Active
- Activity [2]: Active
- Activity [3]: Active

- EC50 [5]: 20 µM
SMILES: COc1ccccc1CCN/C(N)=N/O.Cl
- Activity [4]: 14%

- Activity [25]: inactive
SMILES: N[C@@H](CCC(=O)NCCCC(=O)N/C(=N\OC(=O)CCCNC(=O)CC[C@H](N)C(=O)O)NCCc1ccccc1)C(=O)O

- Activity [13]: Active
SMILES: CN(CCCC(=O)O)/C(N)=N/O
- Activity [17]: inactive
- Activity [3]: Active
- Activity [10]: 1 µM
- Activity [11]: 1 µM
- Activity [12]: 1 µM

- EC50 [5]: 50.1 µM
SMILES: Cl.N/C(=N\O)NCCc1cccc2ccccc12
- Activity [4]: 1%

SMILES: CN(CCCC(=O)O)c1noc(CC[C@H](N)C(=O)O)n1
- Activity [2]: inactive
- Activity [3]: inactive

- EC50 [5]: 12.6 µM
SMILES: Cc1ccc(CCN/C(N)=N/O)cc1.Cl
- Activity [4]: 35%

- EC50 [5]: 631 µM
SMILES: Cl.N/C(=N\O)NCCCCc1ccccc1
- Activity [4]: 28%

- EC50 [5]: 63.1 µM
SMILES: Cl.N/C(=N\O)NCCc1ccc(F)cc1
- Activity [4]: 11%

- EC50 [5]: 31.6 µM
SMILES: CCCCN/C(N)=N/O.Cl
- Activity [4]: 100%

- EC50 [5]: 50.1 µM
SMILES: COc1ccc(CCN/C(N)=N/O)cc1.Cl
- Activity [4]: 40%

- EC50 [5]: 3.98 µM
SMILES: COc1cccc(CCN/C(N)=N/O)c1.Cl
- Activity [4]: 9%

- EC50 [5]: 25.1 µM
SMILES: Cl.N/C(=N\O)NCCc1ccccc1
- Activity [14]: inactive
- Activity [15]: inactive
- Activity [16]: inactive
- Activity [4]: 75%
- Activity [17]: inactive

- EC50 [5]: 15.8 µM
SMILES: Cl.N/C(=N\O)NCCc1ccc(Br)cc1
- Activity [4]: 34%

- EC50 [5]: 15.8 µM
SMILES: Cl.N/C(=N\O)NCCCc1ccccc1
- Activity [4]: 68%

- EC50 [5]: 63.1 µM
SMILES: N/C(=N\O)NCCc1ccc(O)cc1

- EC50 [5]: 100 µM
SMILES: Cl.N/C(=N\O)NCCc1ccc(Cl)cc1
- Activity [4]: 11%
